From ChEMBL document CHEMBL1641456, “Design, synthesis, and pharmacological evaluation of azetedine and pyrrolidine derivatives as dual norepinephrine reuptake inhibitors and 5-HT(1A) partial agonists” (Bioorg Med Chem Lett, 2011)

Key:
[1] = molecular target: T1, Sodium-dependent noradrenaline transporter (Homo sapiens, UniProt P23975); test: Displacement of [3H]nisoxetine from human NET by scintillation proximity assay
Procedure, shortened: (§1)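 Human transporter binding by scintillation proximity assay: inhibition of [³H]nisoxetine (NET), [³H]WIN 35,428 (DAT) or [³H]citalopram (SERT) binding measured. Ki values are the mean of at least two experiments, each run in duplicate.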

[2] = molecular target: Sodium-dependent dopamine transporter (Homo sapiens, UniProt Q01959); test: Displacement of [3H]WIN-35,428 from human DAT by scintillation proximity assay; procedure, shortened: as §1
Chain of Sodium-dependent dopamine transporter (Q01959 whole entry): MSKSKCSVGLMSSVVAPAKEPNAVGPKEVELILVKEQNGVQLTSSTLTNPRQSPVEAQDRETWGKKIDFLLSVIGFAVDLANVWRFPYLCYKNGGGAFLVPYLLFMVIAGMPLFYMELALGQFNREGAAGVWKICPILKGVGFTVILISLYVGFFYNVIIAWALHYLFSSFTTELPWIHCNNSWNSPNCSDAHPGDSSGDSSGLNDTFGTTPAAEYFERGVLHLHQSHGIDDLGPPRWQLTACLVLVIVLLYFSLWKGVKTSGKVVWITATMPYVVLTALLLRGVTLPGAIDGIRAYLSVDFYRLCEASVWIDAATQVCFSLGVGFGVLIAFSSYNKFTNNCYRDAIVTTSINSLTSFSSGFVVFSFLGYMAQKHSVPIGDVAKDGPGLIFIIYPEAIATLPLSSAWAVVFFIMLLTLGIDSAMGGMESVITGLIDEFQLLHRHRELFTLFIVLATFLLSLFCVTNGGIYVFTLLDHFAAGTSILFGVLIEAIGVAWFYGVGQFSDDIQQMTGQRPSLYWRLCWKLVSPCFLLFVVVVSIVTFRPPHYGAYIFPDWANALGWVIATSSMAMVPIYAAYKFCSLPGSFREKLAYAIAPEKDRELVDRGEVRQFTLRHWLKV

[3] = molecular target: Sodium-dependent serotonin transporter (Homo sapiens, UniProt P31645); test: Displacement of [3H]citalopram from human SERT by scintillation proximity assay; procedure, shortened: as §1
Chain of Sodium-dependent serotonin transporter (P31645 whole entry): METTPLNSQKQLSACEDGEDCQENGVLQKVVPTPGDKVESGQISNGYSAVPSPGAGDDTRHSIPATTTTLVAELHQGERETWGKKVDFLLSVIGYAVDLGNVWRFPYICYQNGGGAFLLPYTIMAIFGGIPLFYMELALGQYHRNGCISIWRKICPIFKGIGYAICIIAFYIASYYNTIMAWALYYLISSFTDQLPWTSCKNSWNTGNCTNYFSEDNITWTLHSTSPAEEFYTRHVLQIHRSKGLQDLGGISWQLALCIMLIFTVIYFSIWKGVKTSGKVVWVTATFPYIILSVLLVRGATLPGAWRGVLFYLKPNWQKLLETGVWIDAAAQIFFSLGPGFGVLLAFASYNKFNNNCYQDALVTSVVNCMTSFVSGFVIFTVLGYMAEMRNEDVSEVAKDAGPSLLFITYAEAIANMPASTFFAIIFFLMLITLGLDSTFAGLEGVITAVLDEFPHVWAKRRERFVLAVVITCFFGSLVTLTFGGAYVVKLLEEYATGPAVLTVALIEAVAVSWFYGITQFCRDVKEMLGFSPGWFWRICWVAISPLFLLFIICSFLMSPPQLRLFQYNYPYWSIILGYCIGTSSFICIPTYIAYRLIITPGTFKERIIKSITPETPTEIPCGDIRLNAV

[4] = molecular target: T2, 5-hydroxytryptamine receptor 1A (Homo sapiens, UniProt P08908); test: Displacement of [3H]8-OH-DPAT from human cloned 5HT1A receptor by liquid scintillation spectrophotometry
T2 sequence (P08908 whole entry): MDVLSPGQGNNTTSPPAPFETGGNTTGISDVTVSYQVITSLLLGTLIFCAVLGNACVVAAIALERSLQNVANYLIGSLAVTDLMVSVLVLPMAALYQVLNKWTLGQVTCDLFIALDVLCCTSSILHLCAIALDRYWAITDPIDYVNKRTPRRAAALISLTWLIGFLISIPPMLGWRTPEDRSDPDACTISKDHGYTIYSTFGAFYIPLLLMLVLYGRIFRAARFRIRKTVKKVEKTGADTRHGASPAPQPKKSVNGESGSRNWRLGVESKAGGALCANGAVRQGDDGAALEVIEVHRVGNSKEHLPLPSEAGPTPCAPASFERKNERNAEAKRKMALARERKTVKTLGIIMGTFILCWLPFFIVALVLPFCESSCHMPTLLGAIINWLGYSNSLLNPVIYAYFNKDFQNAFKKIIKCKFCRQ

Rattus norvegicus [5] = test: In vivo 5HT1A receptor occupancy in rat brain at 10 mg/kg, sc after 1 hr; format: functional; conditions: route subcutaneous
Procedure, shortened: (§2)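 Ex vivo receptor occupancy of NET and 5-HT1A in rat brain, collected 1 h after 10 mg/kg subcutaneous dosing.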

Rattus norvegicus [6] = test: In vivo NET occupancy in rat brain at 10 mg/kg, sc after 1 hr; format: functional; conditions: route subcutaneous; procedure, shortened: as §2
[7] = Cmax in dog at 5 mg/kg, po after 1 hr; format: ADME, organism-based, Canis lupus familiaris; parameters: dose 5 mg/kg, route oral; conditions: in vivo
[8] = Tmax in dog at 5 mg/kg, po; format: ADME, organism-based, Canis lupus familiaris; parameters: dose 5 mg/kg, route oral; conditions: in vivo
[9] = AUC ( 0 to 24 hrs) in dog at 5 mg/kg, po after 1 hr; format: ADME, organism-based, Canis lupus familiaris; parameters: time < 24 hr, dose 5 mg/kg, route oral; conditions: plasma
[10] = Half life in dog at 5 mg/kg, po; format: ADME, organism-based, Canis lupus familiaris; parameters: dose 5 mg/kg, route oral; conditions: in vivo
[11] = Drug level in rat brain at 10 mg/kg, sc after 1 hr; format: ADME, organism-based; parameters: dose 10 mg/kg, route subcutaneous; conditions: read-out: Drug uptake
Procedure, shortened: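 Rats dosed subcutaneously at 10 mg/kg; total brain drug concentration measured 1 h post-dose. Reported as mean with SEM, n = 4.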

[12] = molecular target: T2, 5-hydroxytryptamine receptor 1A; test: Agonist activity at 5HT1A receptor by GTPgammaS binding assay; format: functional
[13] = molecular target: T1, Sodium-dependent noradrenaline transporter; test: […] at human cloned NET expressed in HEK293 cells by FLIPR assay; format: functional, cell-based
Rattus norvegicus [14] = test: In vivo 5HT1A receptor occupancy in sc dosed rat brain; format: functional
Procedure, shortened: (§3)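 Ex vivo NET and 5-HT1A occupancy in rat brain from a subcutaneous dose–response, read 1 h post-dose. ID50 derived from the dose–response. For 5-HT1A, the dose giving 10% receptor occupancy was also determined.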

Rattus norvegicus [15] = test: In vivo NET occupancy in sc dosed rat brain; format: functional; conditions: read-out: ID50 (the source's name); procedure, shortened: as §3

T1 sequence (P23975 whole entry): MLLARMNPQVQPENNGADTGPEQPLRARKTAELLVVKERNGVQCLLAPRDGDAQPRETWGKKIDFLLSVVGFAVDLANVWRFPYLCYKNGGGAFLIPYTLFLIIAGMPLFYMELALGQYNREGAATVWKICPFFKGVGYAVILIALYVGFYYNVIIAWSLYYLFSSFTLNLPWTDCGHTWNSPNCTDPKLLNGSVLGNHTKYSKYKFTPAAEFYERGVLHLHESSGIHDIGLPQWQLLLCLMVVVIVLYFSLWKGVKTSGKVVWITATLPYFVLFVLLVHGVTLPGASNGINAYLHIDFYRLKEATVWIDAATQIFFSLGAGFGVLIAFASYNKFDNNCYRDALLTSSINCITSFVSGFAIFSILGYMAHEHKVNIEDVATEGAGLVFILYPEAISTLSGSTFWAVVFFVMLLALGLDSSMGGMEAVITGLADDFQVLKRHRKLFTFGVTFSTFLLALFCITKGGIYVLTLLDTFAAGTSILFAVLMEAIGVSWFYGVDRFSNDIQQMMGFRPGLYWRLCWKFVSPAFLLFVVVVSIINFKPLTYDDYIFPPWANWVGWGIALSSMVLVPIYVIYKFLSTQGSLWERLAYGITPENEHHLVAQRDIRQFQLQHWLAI

Row | SMILES | Ki [1] [nM] | Ki [2] [nM] | Ki [3] [nM] | Ki [4] [nM] | further results
1 | Fc1ccccc1Oc1cccc(F)c1C1CCNCC1 |  |  |  |  | Activity (Rattus norvegicus [5]): 62%; Activity (Rattus norvegicus [6]): 80%; concentration at 1 h [11]: 2230 ng/mL
2 | Fc1ccccc1Oc1cccc(F)c1OC1CNC1 | 507 | > 4860 | > 4710 | 12 | 
3 | Cc1cccc(F)c1Oc1cccc(F)c1OC1CCNC1 (centres undefined) | 328 | > 6460 | > 4690 | 4 | 
4 | Fc1ccccc1Oc1cccc(F)c1OC1CCNC1 (centres undefined) | 1020 | 3880 | > 4710 | 8 | 
5 | Fc1cccc(Cl)c1Oc1cccc(F)c1OC1CCNC1 (centres undefined) | 226 | > 6460 | > 4900 |  | Activity (Rattus norvegicus [5]): 73%; Activity (Rattus norvegicus [6]): 54%; concentration at 1 h [11]: 5620 ng/mL; EC50 [13]: 97 nM
6 | Cc1cccc(F)c1Oc1cccc(F)c1OC1CCNCC1 | 323 | > 6460 | 3250 | 4 | 
7 | Fc1cccc(Cl)c1Oc1cccc(F)c1O[C@@H]1CCNC1 | 110 | > 5870 | > 4530 |  | Cmax [7]: 146 ng/mL; Tmax [8]: 1 h; AUC(0-t) at 24 h [9]: 560 ng·h/mL; half-life [10]: 1.85 h
8 | c1ccc(Oc2ccccc2OC2CNC2)cc1 | 1640 | 2090 | 2670 | 57 | 
9 | Fc1ccccc1Oc1cccc(F)c1OC1CCCNC1 (centres undefined) | 1950 | > 5590 | > 4710 | 90 | 
10 | Fc1cccc(Cl)c1Oc1cccc(F)c1OC1CNC1 | 138 | > 6460 | > 4900 | 1 | Activity (Rattus norvegicus [5]): 81%; Activity (Rattus norvegicus [6]): 87%; ID10 (Rattus norvegicus [14]): < 1 mg/kg; ED50 (Rattus norvegicus [15]): 1.2 mg/kg; Cmax [7]: 919 ng/mL; Tmax [8]: 1 h; AUC(0-t) at 24 h [9]: 3480 ng·h/mL; half-life [10]: 2.35 h; concentration at 1 h [11]: 5900 ng/mL; EC50 [12]: 197 nM; EC50 [13]: 28 nM
11 | Fc1ccccc1Oc1ccccc1OC1CCNC1 (centres undefined) | 1350 | > 6220 | > 4710 | 193 | 
12 | Fc1ccccc1Oc1ccccc1OC1CCNCC1 | 1000 | 4510 | > 4710 | 693 | 

More lines, main results first:

Row | Ki [1] [nM] | Ki [2] [nM] | Ki [3] [nM] | Ki [4] [nM] | SMILES | further results
13 | 164 | > 5940 | > 4620 | 6 | Fc1cccc(Oc2c(Cl)cccc2Cl)c1OC1CNC1 | 
14 | 1010 | > 5870 | > 4530 |  | Fc1cccc(Cl)c1Oc1cccc(F)c1O[C@H]1CCNC1 | 
15 | 489 | 2190 | > 4650 | 30 | Fc1ccccc1Oc1cccc(F)c1OC1CCNCC1 | 
16 | 433 | > 6410 | > 4610 | 16 | Cc1cccc(Cl)c1Oc1cccc(F)c1OC1CNC1 | 
17 | 116 | > 6460 | 1160 | 3 | Cc1cccc(F)c1Oc1cccc(F)c1OC1CNC1 | Activity (Rattus norvegicus [5]): 76%; Activity (Rattus norvegicus [6]): 84%; Cmax [7]: 525 ng/mL; Tmax [8]: 1 h; AUC(0-t) at 24 h [9]: 2800 ng·h/mL; half-life [10]: 3.01 h; concentration at 1 h [11]: 5690 ng/mL; EC50 [12]: 225 nM; EC50 [13]: 239 nM
18 | 198 | 4700 | 1710 | 14 | Fc1cccc(Oc2ccccc2Cl)c1OC1CNC1 | 
19 | 73 | > 4260 | > 6280 | 64 | Fc1cccc(Cl)c1Oc1ncccc1OC1CNC1 | 
20 | 482 | > 6410 | > 4620 | < 3 | Fc1cccc(F)c1Oc1cccc(F)c1OC1CNC1 | 
21 | 528 | 2040 | > 4710 | 22 | Fc1ccccc1Oc1ccccc1OC1CNC1 | 
22 | 374 | 312 | 94 | 16 | Fc1cccc(Oc2cccc(Cl)c2Cl)c1OC1CNC1 | 
23 | 1140 | > 4620 | > 6130 | 203 | Fc1cccc(Cl)c1Oc1ncccc1OC1CCNC1 (centres undefined) | 
24 | 192 | 2030 | 2230 | 19 | Fc1cccc(Oc2ccccc2Cl)c1OC1CCNC1 (centres undefined) | 
25 | 218 | > 6370 | 2040 | 8 | Fc1cccc(Cl)c1Oc1cccc(F)c1OC1CCNCC1 | 
